According to ChEMBL document CHEMBL3352724, “Phenolic Glycosides from the Twigs of Salix glandulosa” (J Nat Prod, 2014):

How the values were obtained:
A549 = assay: Cytotoxicity against human A549 cells by sulforhodamine B bioassay; type: functional, cell-based
How it was run: (§1)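 Sulforhodamine B assay on cultured human tumor cell lines A549, SK-OV-3, A498 and HCT15. Run at the Korea Research Institute of Chemical Technology.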

[1] = Cytotoxicity against human SKOV3 cells by sulforhodamine B bioassay; type: functional, cell-based; settings: SK-OV-3; how it was run: as §1
[2] = Cytotoxicity against human HCT15 cells by sulforhodamine B bioassay; type: functional, cell-based; settings: HCT-15; how it was run: as §1
[3] = Cytotoxicity against mouse BV2 cells by MTT assay; design: concentration or dose not given beside the values; settings: bv-2
[4] = Antineuroinflammatory activity against mouse BV2 cells assessed as inhibition of LPS-induced NO production treated with compound 30 mins and challenged with LPS for 24 hrs; settings: BV-2
SK-MEL-2 = assay: Cytotoxicity against human SK-MEL-2 cells by sulforhodamine B bioassay; type: functional, cell-based

## O=C(/C=C/c1ccc(O)cc1)O[C@H]1[C@H](O[C@@H]2CCCC[C@H]2O)O[C@H](CO)[C@@H](O)[C@@H]1O
A549
  IC50: > 10 µM
[1]
  IC50: > 10 µM
[2]
  IC50: > 10 µM
[3]
  Activity: 107.2%
[4]
  IC50: 20.5 µM

## O=C(/C=C\c1ccc(O)cc1)O[C@H]1[C@H](O[C@@H]2CCCC[C@H]2O)O[C@H](CO)[C@@H](O)[C@@H]1O
A549
  IC50: > 10 µM
[1]
  IC50: > 10 µM
[2]
  IC50: > 10 µM
[3]
  Activity: 102.5%
[4]
  IC50: 6.6 µM

## O=C(/C=C/c1ccc(O)cc1)OC[C@H]1O[C@@H](O[C@@H]2CCCC[C@H]2O)[C@H](O)[C@@H](O)[C@@H]1O
A549
  IC50: > 10 µM
[1]
  IC50: > 10 µM
[2]
  IC50: > 10 µM
[3]
  Activity: 100.7%
[4]
  IC50: 14.8 µM

## O=C(/C=C\c1ccc(O)cc1)OC[C@H]1O[C@@H](O[C@@H]2CCCC[C@H]2O)[C@H](O)[C@@H](O)[C@@H]1O
A549
  IC50: > 10 µM
[1]
  IC50: > 10 µM
[2]
  IC50: > 10 µM

## O=C(OC[C@H]1O[C@@H](O[C@@H]2CCCC[C@H]2O)[C@H](O)[C@@H](O)[C@@H]1O)c1ccc(O)cc1
A549
  IC50: > 10 µM
[1]
  IC50: > 10 µM
[2]
  IC50: > 10 µM

## O=C(/C=C/c1ccc(O)cc1)O[C@H]1[C@H](O[C@H]2CCCC[C@@H]2O)O[C@H](CO)[C@@H](O)[C@@H]1O
A549
  IC50: > 10 µM
[1]
  IC50: > 10 µM
[2]
  IC50: > 10 µM
[3]
  Activity: 93.6%
[4]
  IC50: 15.5 µM

## O=C(/C=C\c1ccc(O)cc1)O[C@@H]1[C@H](O[C@H]2CCCC[C@@H]2O)O[C@H](CO)[C@@H](O)[C@H]1O
A549
  IC50: > 10 µM
[1]
  IC50: > 10 µM
[2]
  IC50: > 10 µM
[3]
  Activity: 96.2%
[4]
  IC50: 18.1 µM

## O=C(/C=C\c1ccc(O)cc1)O[C@@H]1[C@H](O[C@@H]2CCCC[C@@H]2O)O[C@H](CO)[C@@H](O)[C@H]1O
A549
  IC50: > 10 µM
[1]
  IC50: > 10 µM
[2]
  IC50: > 10 µM

## O=C(/C=C/c1ccc(O)cc1)O[C@H]1[C@H](O[C@H]2CCCC[C@H]2O)O[C@H](CO)[C@@H](O)[C@@H]1O
A549
  IC50: > 10 µM
[1]
  IC50: > 10 µM
[2]
  IC50: > 10 µM

## O=C(/C=C\c1ccc(O)cc1)O[C@H]1[C@H](O[C@H]2CCCC[C@H]2O)O[C@H](CO)[C@@H](O)[C@@H]1O
A549
  IC50: > 10 µM
[1]
  IC50: > 10 µM
[2]
  IC50: > 10 µM

## O=C(/C=C/c1ccc(O)cc1)OC[C@H]1O[C@@H](O[C@H]2CCCC[C@H]2O)[C@H](O)[C@@H](O)[C@@H]1O
A549
  IC50: > 10 µM
[1]
  IC50: > 10 µM
[2]
  IC50: > 10 µM

## O=C(/C=C\c1ccc(O)cc1)OC[C@H]1O[C@@H](O[C@H]2CCCC[C@H]2O)[C@H](O)[C@@H](O)[C@@H]1O
A549
  IC50: > 10 µM
[1]
  IC50: > 10 µM
[2]
  IC50: > 10 µM

## O=C(/C=C/c1ccc(O)cc1)O[C@H]1[C@H](O[C@@H]2CCCC[C@@H]2O)O[C@H](CO)[C@@H](O)[C@@H]1O
A549
  IC50: > 10 µM
[1]
  IC50: > 10 µM
[2]
  IC50: > 10 µM

## COc1cccc2c1C(=O)c1c(O)c3c(c(O)c1C2=O)C[C@@](O)(C(=O)CO)C[C@@H]3O[C@H]1C[C@H](N)[C@H](O)[C@H](C)O1 [DOXORUBICIN]
A549
  IC50: 0.0014 µM
[1]
  IC50: 0.0217 µM
SK-MEL-2
  IC50: 2.5 nM
[2]
  IC50: 0.108 µM

## CNC(=N)NCCC[C@H](N)C(=O)O [TILARGININE]
[3]
  Activity: 99.8%
[4]
  IC50: 24.3 µM
